# Assay results as given in ChEMBL document CHEMBL1128475, “Synthesis, pharmacologic activity, and structure-activity relationships of a series of propafenone-related modulators of multidrug resistance” (1995).
# Tests used:
# CCRF-CEM [1] = test: The reversion potency of compound was measured against P-glycoprotein expressing CCRF-CEM cells and expressed as the ratio of ED50 in the absence and presence […]; assay type: functional, Homo sapiens
# CCRF-CEM [2] = test: The chemosensitizing effect was measured against P-glycoprotein expressing CCRF-CEM cells in the presence of […]; assay type: functional; conditions: Homo sapiens, read-out: ED50 (the source's name)
# How it was run: (§1)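 CCRF-CEM vcr 100 cells (selected stepwise in vincristine; kept in 100 ng/mL vincristine until 1 week before use), RPMI 1640 with 10% FCS. Cytotoxicity of daunomycin or etoposide by MTT reduction, formazan dissolved in 2-propanol/0.04 N HCl, absorbance read. Modifier at 5 μM; six toxin concentrations, triplicate points, ED50 estimated. Reversion potency = toxin ED50 without/with modifier.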
# CCRF-CEM [3] = test: The percentage uptake of [3H]daunomycin in resistant CCRF-CEM vcr 100 cells to sensitive CCRF-CEM cells in presence of the compound.; assay type: functional, cell-based; conditions: Homo sapiens
# How it was run: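 Rapid-centrifugation uptake. Resistant CCRF-CEM vcr 100 and sensitive CCRF-CEM cells at 5×10^6 cells/mL in RPMI 1640 with 2% FCS. Modifier (final 5 μM, from 100× DMSO stock) added 10 min before [3H]daunomycin (0.4 μCi/mL; total daunomycin final 1 μmol/L). Sampled at 0–60 min, spun through phthalate oil, pellets solubilized in NaOH/SDS, counted by LSC. Expressed as % of sensitive-cell uptake.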
# CCRF-CEM [4] = test: The reversion potency of compound was measured against P-glycoprotein expressing CCRF-CEM cells and expressed as the ratio of ED50 in the absence and presence of etoposide; assay type: functional, Homo sapiens; how it was run: as §1
# CCRF-CEM [5] = test: The effective dose was measured against P-glycoprotein expressing CCRF-CEM cells in the presence of 5 uM etoposide; assay type: functional; conditions: Homo sapiens, read-out: ED50 (the source's name); how it was run: as §1
# CCRF-CEM [6] = test: The effective dose was measured against P-glycoprotein expressing CCRF-CEM cells in the presence of […]; assay type: functional; conditions: Homo sapiens, read-out: ED50 (the source's name); how it was run: as §1
EC50 (CCRF-CEM [5]),EC50 (CCRF-CEM [6]),SMILES,RP (CCRF-CEM [1]),EC50 (CCRF-CEM [2]),Uptake (CCRF-CEM [3]),RP (CCRF-CEM [4])
–,–,CCCNCC(O)COc1ccccc1C(=O)CCc1ccccc1 (stereo not given) [PROPAFENONE],16,0.088 µM,65%,–
–,–,CCN(CC)CC(O)COc1ccccc1C(=O)c1ccccc1 (stereo not given),9,0.15 µM,–,–
0.648 µM,–,Cc1ccccc1N1CCN(CC(O)COc2ccccc2C(=O)CCc2ccccc2)CC1 (stereo not given),33,0.043 µM,96%,5.4
3.3 µM,–,O=C(CCc1ccccc1)c1ccccc1OCC(O)CN1CCCCC1 (stereo not given),30,0.046 µM,83%,1.1
–,–,O=C(CCc1ccccc1)c1ccccc1OCC(O)CN1CCCC1 (stereo not given),20,0.07 µM,–,–
–,–,CC(=O)c1ccccc1OCC(O)CN1CCCCC1 (stereo not given),2,0.77 µM,–,–
–,–,O=C(CCc1ccccc1)c1ccccc1OCC(O)CN1CCOCC1 (stereo not given),4,0.359 µM,–,–
–,–,CC(C)N(CC(O)COc1ccccc1C(=O)CCc1ccccc1)C(C)C (stereo not given),22,0.065 µM,82%,–
1.02 µM,–,O=C(CCc1ccccc1)c1ccccc1OCC(O)CN1CCN(c2ccc(F)cc2)CC1 (stereo not given),34,0.041 µM,92%,3.4
3.4 µM,–,CCN(CC)CC(O)COc1ccccc1C(=O)CCc1ccccc1 (stereo not given),12,0.115 µM,68%,–
3.4 µM,0.045 µM,COc1ccc(CCN(C)CCCC(C#N)(c2ccc(OC)c(OC)c2)C(C)C)cc1OC (stereo not given),–,–,79%,–
–,–,CCCNCC(O)c1oc2ccccc2c1CCc1ccccc1 (stereo not given),7,0.198 µM,–,–
–,–,CCCN(C)CC(O)COc1ccccc1C(=O)CCc1ccccc1 (stereo not given),26,0.055 µM,–,–
0.948 µM,–,COc1ccc(N2CCN(CC(O)COc3ccccc3C(=O)CCc3ccccc3)CC2)cc1 (stereo not given),42,0.033 µM,96%,3.7
